Experimental data as given in ChEMBL document CHEMBL4619723, “New CDK8 inhibitors as potential anti-leukemic agents - Design, synthesis and biological evaluation” (Bioorg Med Chem, 2020).

What was measured:
[1] = molecular target: cAMP-dependent protein kinase catalytic subunit beta (Homo sapiens) (UniProt P22694); test: Inhibition of biotinylated ligand binding to wild-type human full length PKAC-beta (M1 to F351 residues) expressed in bacterial expression system at 50 nM measured after 1 hr by kinomescan assay relative to control
[2] = molecular target: Phosphatidylinositol 4-phosphate 5-kinase type-1 alpha (Homo sapiens) (UniProt Q99755); test: Inhibition of biotinylated ligand binding to wild-type human full length PIP5K1A (M1 to H562 residues) expressed in bacterial expression system at 50 nM measured after 1 hr by kinomescan assay relative to control
Chain of Phosphatidylinositol 4-phosphate 5-kinase type-1 alpha (Homo sapiens) (Q99755 whole entry, the tested form may be a part): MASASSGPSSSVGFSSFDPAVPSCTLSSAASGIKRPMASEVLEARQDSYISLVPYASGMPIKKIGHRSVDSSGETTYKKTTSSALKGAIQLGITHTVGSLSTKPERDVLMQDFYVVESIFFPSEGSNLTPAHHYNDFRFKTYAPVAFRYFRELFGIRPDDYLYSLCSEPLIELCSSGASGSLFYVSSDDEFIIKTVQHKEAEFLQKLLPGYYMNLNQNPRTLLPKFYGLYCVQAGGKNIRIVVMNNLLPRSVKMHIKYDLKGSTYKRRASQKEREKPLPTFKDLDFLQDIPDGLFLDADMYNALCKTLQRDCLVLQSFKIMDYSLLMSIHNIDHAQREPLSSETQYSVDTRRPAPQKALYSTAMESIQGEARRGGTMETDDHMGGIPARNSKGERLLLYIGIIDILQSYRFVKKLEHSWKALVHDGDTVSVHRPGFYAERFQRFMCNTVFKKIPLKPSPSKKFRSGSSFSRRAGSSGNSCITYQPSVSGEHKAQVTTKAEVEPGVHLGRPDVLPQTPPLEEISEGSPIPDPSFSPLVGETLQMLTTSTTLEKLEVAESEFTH
Method in brief: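 Kinase-tagged T7 phage was grown in an E. coli BL21-derived host at 32 °C until lysis, and the lysate was clarified. Kinase was bound to streptavidin beads carrying a biotinylated ligand, with test compound at 50 nM (final DMSO), in binding buffer for 1 h at rt. Bound kinase was eluted and quantified by qPCR. Result is POC relative to the DMSO (100%) and control-compound (0%) references.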

[3] = molecular target: Rho-associated protein kinase 1 (Homo sapiens) (UniProt Q13464); test: Inhibition of biotinylated ligand binding to wild-type human partial length ROCK1 (M1 to R415 residues) expressed in mammalian expression system at 50 nM measured after 1 hr by kinomescan assay relative to control
Chain of Rho-associated protein kinase 1 (Homo sapiens) (Q13464 2-1354 limits assumed): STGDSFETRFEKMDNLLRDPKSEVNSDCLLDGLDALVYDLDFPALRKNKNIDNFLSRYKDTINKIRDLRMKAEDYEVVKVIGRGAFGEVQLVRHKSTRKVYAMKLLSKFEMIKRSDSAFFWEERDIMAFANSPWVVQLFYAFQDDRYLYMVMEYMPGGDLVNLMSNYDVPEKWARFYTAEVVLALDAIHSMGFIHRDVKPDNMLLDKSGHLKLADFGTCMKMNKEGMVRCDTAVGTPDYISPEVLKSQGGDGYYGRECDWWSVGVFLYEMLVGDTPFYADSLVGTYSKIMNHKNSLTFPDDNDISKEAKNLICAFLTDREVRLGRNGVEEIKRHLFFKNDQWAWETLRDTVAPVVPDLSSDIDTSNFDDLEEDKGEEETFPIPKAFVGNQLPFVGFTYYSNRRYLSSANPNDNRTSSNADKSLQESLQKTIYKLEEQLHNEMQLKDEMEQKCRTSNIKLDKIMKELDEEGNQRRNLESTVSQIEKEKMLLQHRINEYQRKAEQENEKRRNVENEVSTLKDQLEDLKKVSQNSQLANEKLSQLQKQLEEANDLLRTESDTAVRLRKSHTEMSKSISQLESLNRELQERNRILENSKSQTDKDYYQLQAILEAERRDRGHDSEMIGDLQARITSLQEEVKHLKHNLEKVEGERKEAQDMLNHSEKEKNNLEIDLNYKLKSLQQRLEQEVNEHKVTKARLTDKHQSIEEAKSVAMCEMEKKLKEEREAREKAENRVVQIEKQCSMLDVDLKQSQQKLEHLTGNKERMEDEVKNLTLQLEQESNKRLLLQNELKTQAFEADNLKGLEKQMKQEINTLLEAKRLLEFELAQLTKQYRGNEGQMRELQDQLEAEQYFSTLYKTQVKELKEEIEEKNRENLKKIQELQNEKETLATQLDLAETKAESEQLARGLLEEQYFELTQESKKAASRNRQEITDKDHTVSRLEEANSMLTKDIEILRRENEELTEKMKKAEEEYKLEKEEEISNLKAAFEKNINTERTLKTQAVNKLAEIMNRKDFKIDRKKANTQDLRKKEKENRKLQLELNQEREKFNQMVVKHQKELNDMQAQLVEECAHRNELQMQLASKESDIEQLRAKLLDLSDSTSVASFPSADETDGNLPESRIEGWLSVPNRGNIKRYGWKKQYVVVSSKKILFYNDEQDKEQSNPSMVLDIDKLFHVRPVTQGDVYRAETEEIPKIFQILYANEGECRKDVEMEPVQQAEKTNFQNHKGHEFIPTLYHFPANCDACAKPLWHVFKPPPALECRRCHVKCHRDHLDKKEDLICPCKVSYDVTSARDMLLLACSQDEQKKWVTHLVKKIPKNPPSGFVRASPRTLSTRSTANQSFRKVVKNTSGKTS
Method in brief: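 Competition binding: kinase was bound to streptavidin beads carrying a biotinylated ligand, with test compound at 50 nM, in 20% SeaBlock, 0.17x PBS, 0.05% Tween 20 and 6 mM DTT for 1 h at rt with shaking. After washing, kinase was eluted with 0.5 μM free ligand and quantified by qPCR. Result is POC relative to the DMSO (100%) and control-compound (0%) references.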

Measured: inhibition

CN(C)[C@@H]1CC[C@@]2(C)[C@@H](CC[C@@H]3[C@@H]2CC[C@]2(C)C(c4cccc5cnccc45)=CC[C@@H]32)C1
> 80%: all assays above
